According to ChEMBL document CHEMBL1142449 (Bioorg Med Chem, 2008):

Key:
Format in all cases: cell-based
[1] = target: Neurotensin receptor type 1 (Homo sapiens, UniProt P30989, H131A); test: (§1) Displacement of [3H]SR48692 from human NTR1 extracellular loop 1 H131A mutant expressed in HEK293 cells
Procedure, shortened: (§2)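 Membranes from HEK-293 cells transiently transfected (CaHPO4 method) with wild-type or EL1-mutant hNTR1 cDNA and harvested 48 h post-transfection. Homologous competition binding with 0.8 nM [3H]SR 48692 (81 Ci/mmol), adapted to 96-well format. Curves normalized per receptor, 4–6 experiments in triplicate. Kd and Bmax given with 95% confidence intervals.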

[2] = test system: Neurotensin receptor type 1 (Homo sapiens), P30989 [H131A]; test: as §1; procedure, shortened: as §2
Neurotensin receptor type 1 (Homo sapiens), P30989 [H131A], sequence (P30989 whole entry H131A): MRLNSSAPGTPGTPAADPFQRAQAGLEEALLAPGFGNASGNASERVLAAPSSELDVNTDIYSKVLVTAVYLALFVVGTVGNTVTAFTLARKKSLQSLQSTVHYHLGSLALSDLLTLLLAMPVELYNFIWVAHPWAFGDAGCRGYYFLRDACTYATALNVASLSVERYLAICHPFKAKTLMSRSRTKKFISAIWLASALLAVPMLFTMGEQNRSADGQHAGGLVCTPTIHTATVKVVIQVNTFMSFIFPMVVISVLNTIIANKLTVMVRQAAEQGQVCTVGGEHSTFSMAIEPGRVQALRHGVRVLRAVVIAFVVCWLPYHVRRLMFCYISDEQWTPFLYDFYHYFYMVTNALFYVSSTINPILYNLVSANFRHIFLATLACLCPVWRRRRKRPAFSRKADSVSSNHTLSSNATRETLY

[3] = test system: Neurotensin receptor type 1 (Homo sapiens), P30989 [F127A]; test: (§3) Displacement of [3H]SR48692 from human NTR1 extracellular loop 1 F127A mutant expressed in HEK293 cells; procedure, shortened: as §2
Neurotensin receptor type 1 (Homo sapiens), P30989 [F127A], sequence (P30989 whole entry F127A): as the sequence (P30989 whole entry H131A) above, with F127A, A131H counted along it

[4] = target: Neurotensin receptor type 1 (Homo sapiens, UniProt P30989, F127A); test: as §3; procedure, shortened: as §2
Neurotensin receptor type 1 (Homo sapiens, UniProt P30989, F127A), sequence (P30989 whole entry F127A): as the sequence (P30989 whole entry H131A) above, with F127A, A131H counted along it

[5] = test system: Neurotensin receptor type 1 (Homo sapiens), P30989 [W129A]; test: (§4) Displacement of [3H]SR48692 from human NTR1 extracellular loop 1 W129A mutant expressed in HEK293 cells; procedure, shortened: as §2
Neurotensin receptor type 1 (Homo sapiens), P30989 [W129A], sequence (P30989 whole entry W129A): as the sequence (P30989 whole entry H131A) above, with W129A, A131H counted along it

[6] = target: Neurotensin receptor type 1 (Homo sapiens, UniProt P30989, W129A); test: as §4; procedure, shortened: as §2
Neurotensin receptor type 1 (Homo sapiens, UniProt P30989, W129A), sequence (P30989 whole entry W129A): as the sequence (P30989 whole entry H131A) above, with W129A, A131H counted along it

[7] = test system: Neurotensin receptor type 1 (Homo sapiens), P30989 [P133A]; test: (§5) Displacement of [3H]SR48692 from human NTR1 extracellular loop 1 P133A mutant expressed in HEK293 cells; procedure, shortened: as §2
Neurotensin receptor type 1 (Homo sapiens), P30989 [P133A], sequence (P30989 whole entry P133A): as the sequence (P30989 whole entry H131A) above, with A131H, P133A counted along it

[8] = target: Neurotensin receptor type 1 (Homo sapiens, UniProt P30989, P133A); test: as §5; procedure, shortened: as §2
Neurotensin receptor type 1 (Homo sapiens, UniProt P30989, P133A), sequence (P30989 whole entry P133A): as the sequence (P30989 whole entry H131A) above, with A131H, P133A counted along it

[9] = target: Neurotensin receptor type 1 (Homo sapiens, UniProt P30989, F136A); test: (§6) Displacement of [3H]SR48692 from human NTR1 extracellular loop 1 F136A mutant expressed in HEK293 cells; procedure, shortened: as §2
Neurotensin receptor type 1 (Homo sapiens, UniProt P30989, F136A), sequence (P30989 whole entry F136A): as the sequence (P30989 whole entry H131A) above, with A131H, F136A counted along it

[10] = test system: Neurotensin receptor type 1 (Homo sapiens), P30989 [F136A]; test: as §6; procedure, shortened: as §2
Neurotensin receptor type 1 (Homo sapiens), P30989 [F136A], sequence (P30989 whole entry F136A): as the sequence (P30989 whole entry H131A) above, with A131H, F136A counted along it

[11] = test system: Neurotensin receptor type 1 (Homo sapiens), P30989 [W134A]; test: (§7) Displacement of [3H]SR48692 from human NTR1 extracellular loop 1 W134A mutant expressed in HEK293 cells; procedure, shortened: as §2
Neurotensin receptor type 1 (Homo sapiens), P30989 [W134A], sequence (P30989 whole entry W134A): as the sequence (P30989 whole entry H131A) above, with A131H, W134A counted along it

[12] = target: Neurotensin receptor type 1 (Homo sapiens, UniProt P30989, W134A); test: as §7; procedure, shortened: as §2
Neurotensin receptor type 1 (Homo sapiens, UniProt P30989, W134A), sequence (P30989 whole entry W134A): as the sequence (P30989 whole entry H131A) above, with A131H, W134A counted along it

[13] = target: T1, Neurotensin receptor type 1 (Homo sapiens, UniProt P30989); test: Displacement of [3H]SR48692 from wild type human NTR1 expressed in HEK293 cells; procedure, shortened: as §2
T1 sequence (P30989 whole entry): as the sequence (P30989 whole entry H131A) above, with A131H counted along it

[14] = target: T1, Neurotensin receptor type 1; test: Displacement of [3H]NT(8-13) from wild type human NTR1 expressed in HEK293 cells

Neurotensin receptor type 1 (Homo sapiens, UniProt P30989, H131A), sequence (P30989 whole entry H131A): as the sequence (P30989 whole entry H131A) above

Kd [1] [nM] | Bmax [2] [pmol/mg] | Bmax [3] [pmol/mg] | Kd [4] [nM] | Bmax [5] [pmol/mg] | Kd [6] [nM] | Bmax [7] [pmol/mg] | Kd [8] [nM] | Kd [9] [nM] | Bmax [10] [pmol/mg] | Bmax [11] [pmol/mg] | Kd [12] [nM] | Bmax [13] [pmol/mg] | Kd [13] [nM] | Ki [14] [nM] | Structure (SMILES)
8.4 | 16 | 18 | 19 | 9.4 | 27 | 9.3 | 9.2 | 33 | 10 | 10 | 23 | 15 | 8.9 |  | COc1cccc(OC)c1-c1cc(C(=O)NC2(C(=O)O)C3CC4CC(C3)CC2C4)nn1-c1ccnc2cc(Cl)ccc12 (stereo not given) [REMINERTANT]
 |  |  |  |  |  |  |  |  |  |  |  |  |  | 2.4 | CC[C@H](C)[C@H](NC(=O)[C@H](Cc1ccc(O)cc1)NC(=O)[C@@H]1CCCN1C(=O)[C@H](CCCNC(=N)N)NC(=O)[C@@H](N)CCCNC(=N)N)C(=O)NC1(C(=O)O)C2CC3CC(C2)CC1C3 (stereo not given in full)
